Calls of active or inactive are those of the source. No cut-off for these calls is given here.
Tests used:
[1] = Chemical stability in DMSO assessed as compound precipitation after several weeks; assay type: physicochemical
[2] = Cytotoxicity against rat RINm5F cells at 39 to 78 uM by MTT assay; assay type: cell-based
Outline: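 RIN5F rat insulinoma cells, 1×10^5 per well, cytokine-induced and compound-treated as for the NO assay. After supernatant removal, medium was replaced with fresh medium containing MTT (2.5 mg/mL in PBS) for 4 h at 37 °C. Formazan was dissolved in DMSO. Viability is expressed as percent of cytokine-stimulated cells without compound.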

[3] = target: Nitric oxide synthase, inducible (Rattus norvegicus) (UniProt Q06518); assay: (§1) Inhibition of iNOS-mediated NO production in IL-1beta/IFNgamma-stimulated rat […] cells by Griess reaction
Outline: (§2)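 Same cytokine-stimulated RIN5F Griess assay (IL-1β 1 ng/mL, IFN-γ 10 ng/mL; nitrite at 550 nm, nitrite calibration). Concentrations were chosen per compound to span 10–90% inhibition, plus one or two outside this range. IC50 was obtained by linear regression of log concentration versus percent inhibition.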

[4] = target: Nitric oxide synthase, inducible (Rattus norvegicus, UniProt Q06518); assay: as §1; outline: as §2
[5] = target: Nitric oxide synthase, inducible (Rattus norvegicus) (UniProt Q06518); assay: Inhibition of iNOS-mediated NO production in IL-1beta/IFNgamma-stimulated rat […] cells at 39 to 78 uM by Griess reaction
Outline: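 Compounds were added from 62.5 mM DMSO stock at 78 and 39 μM (final 0.5% DMSO). Nitrite in supernatant was measured by Griess reagents, absorbance 550 nm, against a 0–100 μM nitrite standard. Aminoguanidine was the reference on each plate. n = 5–8.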

[6] = Chemical stability in DMSO assessed as compound precipitation after 7 days; assay type: physicochemical; conditions: 168 h
[7] = target: Nitric oxide synthase, inducible (Rattus norvegicus) (UniProt Q06518); assay: Ratio of aminoguanidine IC50 to compound IC50 for iNOS-mediated NO production in IL-1beta/IFNgamma-stimulated rat […] cells by Griess reaction

Sequence of Nitric oxide synthase, inducible (Rattus norvegicus) (Q06518 whole entry): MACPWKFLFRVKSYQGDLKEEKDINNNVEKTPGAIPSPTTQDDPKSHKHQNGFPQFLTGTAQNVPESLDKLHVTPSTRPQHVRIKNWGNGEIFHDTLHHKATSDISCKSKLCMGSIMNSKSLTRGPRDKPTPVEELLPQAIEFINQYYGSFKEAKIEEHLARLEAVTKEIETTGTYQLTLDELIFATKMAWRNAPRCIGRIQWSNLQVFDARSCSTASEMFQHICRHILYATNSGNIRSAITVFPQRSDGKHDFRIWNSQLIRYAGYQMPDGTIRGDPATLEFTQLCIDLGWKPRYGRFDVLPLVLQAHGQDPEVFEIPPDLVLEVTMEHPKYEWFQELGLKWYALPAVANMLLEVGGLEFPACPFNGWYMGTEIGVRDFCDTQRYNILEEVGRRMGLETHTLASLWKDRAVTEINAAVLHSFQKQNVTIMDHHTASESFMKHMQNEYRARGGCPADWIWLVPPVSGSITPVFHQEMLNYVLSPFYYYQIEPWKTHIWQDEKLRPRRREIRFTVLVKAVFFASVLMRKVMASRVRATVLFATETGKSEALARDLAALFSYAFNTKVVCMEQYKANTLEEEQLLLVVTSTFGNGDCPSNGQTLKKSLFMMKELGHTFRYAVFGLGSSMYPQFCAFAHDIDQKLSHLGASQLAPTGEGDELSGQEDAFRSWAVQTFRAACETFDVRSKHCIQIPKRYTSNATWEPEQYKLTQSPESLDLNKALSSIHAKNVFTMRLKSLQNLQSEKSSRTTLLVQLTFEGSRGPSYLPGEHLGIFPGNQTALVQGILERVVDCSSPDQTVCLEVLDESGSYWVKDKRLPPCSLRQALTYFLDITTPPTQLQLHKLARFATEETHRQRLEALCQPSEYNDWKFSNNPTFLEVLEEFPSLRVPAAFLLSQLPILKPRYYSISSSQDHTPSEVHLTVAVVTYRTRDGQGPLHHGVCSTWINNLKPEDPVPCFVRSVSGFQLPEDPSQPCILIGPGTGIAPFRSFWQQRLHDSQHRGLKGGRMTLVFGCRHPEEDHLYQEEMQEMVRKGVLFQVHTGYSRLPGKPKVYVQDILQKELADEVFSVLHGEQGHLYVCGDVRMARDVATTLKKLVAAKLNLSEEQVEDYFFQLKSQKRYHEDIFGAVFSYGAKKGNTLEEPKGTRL
Sequence of Nitric oxide synthase, inducible (Q06518 whole entry): as above

Row | Stability [1] | inhibition [3] | IC50 [4] [µM] | inhibition [5] | Stability [6] | Ratio IC50 [7] | Compound | Activity [2]
1 | Unstable | inactive | – | – | – | – | CC1NC(=S)N2CCCCN12 (centres undefined) | Non-toxic
2 | Unstable | – | 60.3 | – | – | – | Cc1ccccc1C1NC(=S)N2CCCCN12 (centres undefined) | Non-toxic
3 | Unstable | – | 63 | – | – | – | S=C1NC(c2ccccc2Cl)N2CCCCN12 (centres undefined) | Non-toxic
4 | Unstable | – | 57.6 | – | – | – | S=C1NC(c2ccc(Cl)cc2)N2CCCCN12 (centres undefined) | Non-toxic
5 | Unstable | – | 40.2 | – | – | – | S=C1NC(c2cccc(Oc3ccccc3)c2)N2CCCCN12 (centres undefined) | Non-toxic
6 | Unstable | – | 70 | – | – | – | Oc1ccccc1C1NC(=S)N2CCCCN12 (centres undefined) | Non-toxic
7 | Unstable | – | – | Active | – | – | S=C1NC(c2cccc(Cl)c2)N2CCCCN12 (centres undefined) | Non-toxic
8 | Unstable | – | – | Active | – | – | Cc1cccc(C2NC(=S)N3CCCCN23)c1 (centres undefined) | Non-toxic
9 | Unstable | – | 53.2 | – | – | – | Cc1ccc(C2NC(=S)N3CCCCN23)cc1 (centres undefined) | Non-toxic
10 | – | – | 29.9 | – | Unstable | – | S=C1NC(/C=C/c2ccccc2)N2CCCCN12 (centres undefined) | Non-toxic
11 | – | – | 9.81 | – | Unstable | 10 | O=[N+]([O-])c1ccccc1/C=C/C1NC(=S)N2CCCCN12 (centres undefined) | Non-toxic
12 | Unstable | – | – | Active | – | – | Oc1ccc(C2NC(=S)N3CCCCN23)cc1 (centres undefined) | Non-toxic
13 | Unstable | – | – | Active | – | – | S=C1NC(c2ccccc2)N2CCCCN12 (centres undefined) | Non-toxic
14 | Unstable | – | 13.2 | – | – | – | O=[N+]([O-])c1ccc(C2NC(=S)N3CCCCN23)cc1 (centres undefined) | Non-toxic
15 | Unstable | – | 101 | – | – | 2 | CN(C)c1ccc(C2NC(=S)N3CCCCN23)cc1 (centres undefined) | Non-toxic
16 | Unstable | inactive | – | – | – | – | S=C1NC(Cc2ccccc2)N2CCCCN12 (centres undefined) | Non-toxic
17 | Unstable | – | – | Active | – | – | COc1ccc(C2NC(=S)N3CCCCN23)cc1 (centres undefined) | Non-toxic
18 | Unstable | – | 16.2 | – | – | – | O=[N+]([O-])c1cccc(C2NC(=S)N3CCCCN23)c1 (centres undefined) | Non-toxic
19 | Unstable | – | – | Active | – | – | Oc1cccc(C2NC(=S)N3CCCCN23)c1 (centres undefined) | Non-toxic
20 | Unstable | – | 24.2 | – | – | – | O=[N+]([O-])c1ccccc1C1NC(=S)N2CCCCN12 (centres undefined) | Non-toxic

Row | Compound | Stability [1] | inhibition [3] | IC50 [4] [µM] | inhibition [5] | Stability [6] | Ratio IC50 [7] | Activity [2]
21 | N=C(N)NN [PIMAGEDINE] | – | – | 132 | – | – | – | Non-toxic
